Measured values pooled from the literature.
Compare with care: the assays were run in different laboratories.
Target: Mitogen-activated protein kinase kinase kinase 2 (MAP3K2, Homo sapiens, UniProt Q9Y2U5)
Residues used in one study (Q9Y2U5 1-619): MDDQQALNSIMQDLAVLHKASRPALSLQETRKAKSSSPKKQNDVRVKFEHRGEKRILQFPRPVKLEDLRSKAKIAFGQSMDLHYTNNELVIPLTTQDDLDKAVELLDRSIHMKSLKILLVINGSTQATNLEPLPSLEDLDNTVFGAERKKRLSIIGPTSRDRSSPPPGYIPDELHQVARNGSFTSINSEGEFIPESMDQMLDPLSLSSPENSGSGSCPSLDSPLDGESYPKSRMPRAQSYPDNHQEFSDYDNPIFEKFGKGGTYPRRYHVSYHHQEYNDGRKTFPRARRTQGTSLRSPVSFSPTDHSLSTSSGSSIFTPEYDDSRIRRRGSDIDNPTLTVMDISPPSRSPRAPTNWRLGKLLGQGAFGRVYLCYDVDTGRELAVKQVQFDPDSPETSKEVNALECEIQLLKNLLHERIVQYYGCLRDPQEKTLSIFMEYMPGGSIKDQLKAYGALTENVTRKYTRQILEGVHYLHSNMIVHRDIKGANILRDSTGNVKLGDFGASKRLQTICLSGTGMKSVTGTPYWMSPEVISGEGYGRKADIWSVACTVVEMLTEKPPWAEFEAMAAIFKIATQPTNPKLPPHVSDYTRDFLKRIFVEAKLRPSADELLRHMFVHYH

`O=C(Nc1c[nH]nc1C(=O)NC1CCNCC1)c1cc(F)cc(F)c1` has a remaining binding of 94% (binding, competition with immobilised ligand; 1 µM).
`CN(C)c1nccc(-c2cnc3ncccn23)n1` gave a remaining binding of 73% (binding; 1 µM).
`CNC(=O)[C@@H]1CC[C@@H](n2c(-c3ccc4cnccc4c3)nc3ccc(C(=O)NCc4cccc(C(N)=O)c4)cc32)C1` gave a remaining binding of 86% (binding, competition with immobilised ligand; 1 µM).
For `FC(F)(F)Oc1cccc(-c2cnc3ccc(-c4ccncc4)nn23)c1`, the remaining binding was 79% (cell-free assay, competition with immobilised ligand; 5 µM).
`c1cncc(-c2cccc(Nc3nccc(NC4CCCCC4)n3)c2)c1` has a remaining binding of 48% (binding, competition with immobilised ligand; 10 µM).
The remaining binding of `O=C(NCCCN1CCOCC1)c1ccc(Nc2nccc(-c3cc4ccccc4s3)n2)cc1` is reported as 24% (binding, competition with immobilised ligand; 1 µM).
`CCN1CCN(Cc2ccc(C(=O)Nc3ccc(C)c(Oc4ccc5c(c4)CC(=O)N5)c3)cc2C(F)(F)F)CC1` gave a remaining binding of 100% (binding, competition with immobilised ligand; 1 µM).
`COc1cnc(Nc2cccc(S(N)(=O)=O)c2)nc1N1CCN(c2ccccc2)C(=O)C1` gave a remaining binding of 74% (binding, competition with immobilised ligand; 1 µM).
`N[C@H]1CCN(c2nccc(-c3cnn4ncccc34)n2)C1` has a remaining binding of 100% (binding; 1 µM).
With `O=S(=O)(NC1CCC(c2cc(F)ccc2F)(S(=O)(=O)c2ccc(Cl)cc2)CC1)C(F)(F)F` (stereo not drawn) the remaining binding was 98% (cell-free assay, competition with immobilised ligand; 1 µM).
With `O=C(c1ccc(Nc2ncc(Cl)c(-c3ccc(Cl)s3)n2)cc1)N1CCC(N2CCCC2)CC1` the remaining binding was 4.9% (binding, competition with immobilised ligand; 1 µM).
`c1ccc(N2CCN(Cc3nc4ccccc4[nH]3)CC2)nc1` gave a remaining binding of 100% (binding, competition with immobilised ligand; 1 µM).
`CN(C)c1nccc(-c2cnn3ncccc23)n1` has a remaining binding of 78% (binding; 1 µM).
For `CCC(=N\O)/C(C)=C/c1ccc(F)cc1`, the remaining binding was 85% (cell-free assay, competition with immobilised ligand; 1 µM).
The remaining binding of `Cc1cnc(Nc2ccc(C(=O)N3CCC(N4CCCC4)CC3)cc2)nc1-c1cc2ccccc2s1` is reported as 5.1% (binding, competition with immobilised ligand; 1 µM).
For `c1cnn2ncc(-c3ccnc(N4CCC45COC5)n3)c2c1`, the remaining binding was 58% (binding; 1 µM).
The remaining binding of `C[C@@H]1CN(c2cc(-c3nn(C)c4ccc(OC5(C)CC5)cc34)ncn2)C[C@H](C)O1` is reported as 83% (cell-free assay, competition with immobilised ligand; 1 µM).
`C[C@H]1CCN(c2nccc(-c3cnn4ncccc34)n2)C1` has a remaining binding of 81% (binding; 1 µM).
For `CN(C)CC#Cc1ccc(OCCCc2sc(N3CCc4cccc(C(=O)Nc5nc6ccccc6s5)c4C3)nc2C(=O)O)c(F)c1`, the remaining binding was 75% (cell-free assay, competition with immobilised ligand; 1 µM).
`COc1ccnn2ncc(-c3ccnc(N(C)C)n3)c12` gave a remaining binding of 87% (binding; 1 µM).
`Cc1nc(N2CC[C@@H](O)C2)ncc1-c1cc(C(F)(F)F)cc2[nH]ncc12` has a remaining binding of 60% (binding, competition with immobilised ligand; 1 µM).
